Assay outcomes as filed in PubChem.
Calb FLC = C. albicans growth modulation with fluconazole | 0.57% of 300,000 active | growth inhibition, % (concentration not given with the values) | C. albicans CaCi-2 (fluconazole-resistant clinical isolate) + fluconazole, Alamar Blue growth, 48 h;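 active means growth inhibition above about 58% in most replicates, limit read from the data, passing the limit was not always enough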;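 further: all wells also contain fluconazole at 8 µg/ml as a sub-toxic cotreatment; 0% = median of DMSO wells and 100% = median of geldanamycin control wells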
ARFGAP1 inhibitor = inhibits rat ARF GTPase activating protein 1 | 0.26% of 360,000 active | Q62848 | Arfgap1-stimulated ARF1 GTP hydrolysis, GDP FP detection | AID 651572 | inhibition, % at 16.5 µM;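 active means inhibition above a per-plate limit, mean inhibition of low control wells plus 3 SD, cut at about 25% in these data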;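 further: 0% = DMSO wells with enzyme and 100% = wells lacking Arfgap1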
Target sequence (Q62848 1-136 limits assumed): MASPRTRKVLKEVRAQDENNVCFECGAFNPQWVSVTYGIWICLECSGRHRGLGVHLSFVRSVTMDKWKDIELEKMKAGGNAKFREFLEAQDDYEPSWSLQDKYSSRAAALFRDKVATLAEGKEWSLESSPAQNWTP
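System: truncated rat Arfgap1 GAP domain / Medium: HEPES-based buffer, pH 7.5 / Also added: N-terminally truncated human ARF1-GTP substrate / Incubation: enzyme reaction 120 min at 25 °C after 20 min preincubation / Measured by: FP of antibody-bound GDP Alexa 633 tracer, ex 620/em 688 nm / Replicates: singlicate, each compound tested once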
ASAP1 inh = ASAP1 ArfGAP inhibition | inhibition, % at 16.5 µM | 0.19% of 360,000 active | AID 624377 | Q9ULH1 | ASAP1-stimulated ARF1 GTP hydrolysis, GDP FP detection; in the data active means inhibition above about 25%;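 further: 0% = vehicle with enzyme and substrate and 100% = no enzyme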
SKKanGAS inh = blocks kanamycin growth of S. pyogenes SKKanGAS strain; inhibition, % at 7.5 µM; BacTiter-Glo, 6 h; 1.3% of 300,000 active;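 active means mean replicate score, as percent of positive control median, at least 50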;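 further: strain carries kanamycin resistance gene driven by streptokinase promoter and grows in 40 µg/ml kanamycin; loss of luminescence reflects streptokinase promoter inhibition or plain growth inhibition; 0% = median of DMSO wells and 100% = positive control at its reference dose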
HGIII-sPLA2 inh = Inhibits HGIII-sPLA2 liposome hydrolysis, primary screen; Q9NZ20; QFRET BODIPY PC-A2 liposome hydrolysis, fluorescence; inhibition, % at 12.2 µM; 0.56% of 370,000 active;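 active means inhibition above mean plus 3 SD of compounds lying within the high and low control bounds, cut at about 19% in these data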;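 further: 0% = median of test compound wells and 100% = no enzyme DMSO wells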
ARFGAP1 confirm = confirmation of rat ARFGAP1 inhibitors. AID 651608. ARFGAP1-stimulated ARF1 GTP hydrolysis, GDP tracer FP. 30% of 890 active. inhibition, % at 16.5 µM. shares compounds with ARFGAP1 inhibitor;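 active means average inhibition over triplicates above the hit cutoff set in the earlier primary screen, cut at about 25% in these data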;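 further: 0% = Arfgap1 plus ARF1-GTP with DMSO and 100% = wells lacking Arfgap1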
Target sequence (Q62848 whole entry, looked up): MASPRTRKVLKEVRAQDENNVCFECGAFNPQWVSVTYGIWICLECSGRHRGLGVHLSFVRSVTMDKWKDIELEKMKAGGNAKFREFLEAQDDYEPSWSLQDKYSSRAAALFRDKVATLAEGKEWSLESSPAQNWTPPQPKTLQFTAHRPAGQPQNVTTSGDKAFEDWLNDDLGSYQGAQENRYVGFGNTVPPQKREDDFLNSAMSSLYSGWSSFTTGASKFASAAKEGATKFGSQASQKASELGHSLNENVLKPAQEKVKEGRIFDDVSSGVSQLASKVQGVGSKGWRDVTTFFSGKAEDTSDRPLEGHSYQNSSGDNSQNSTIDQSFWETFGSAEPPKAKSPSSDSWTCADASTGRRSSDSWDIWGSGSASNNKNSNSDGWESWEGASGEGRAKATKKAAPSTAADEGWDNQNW
Starred values were filed as active, the others as inactive. Hits are enriched below; roughly 2.3% of the tested compounds scored in any of these assays.

What do the screens show for `COC(=O)c1ccc(Nc2nc(-c3ccncc3)nc3ccccc23)cc1`?
Calb FLC: -13; ARFGAP1 inhibitor: 34*; ASAP1 inh: 17; SKKanGAS inh: -5; HGIII-sPLA2 inh: 14; ARFGAP1 confirm: 34*

What do the screens show for `OC[C@@H]1CN(Cc2ccc(F)cc2)C[C@H](n2cnc3c(Nc4ccccc4)ncnc32)O1`?
ARFGAP1 inhibitor: 38*; ASAP1 inh: -2; HGIII-sPLA2 inh: -18; ARFGAP1 confirm: 1

Results for CN(Cc1ccccc1)C(=O)CN1CCN(S(=O)(=O)c2ccccc2F)CC1 ?
ARFGAP1 inhibitor: 36*; ASAP1 inh: -2; HGIII-sPLA2 inh: -1; ARFGAP1 confirm: 5

What do the screens show for `CCCCc1c(-c2ccccc2OC)ncn1Cc1ccc(Br)cc1`?
ARFGAP1 inhibitor: 4; ASAP1 inh: -15; HGIII-sPLA2 inh: -10

Results for COc1ccc(Cc2c(C3CCCCC3)nc3ccc(C)cn23)c(C)c1 ?
ARFGAP1 inhibitor: -8; ASAP1 inh: 1; HGIII-sPLA2 inh: 5

Results for CN[C@H]1C[C@H]2c3[nH]c4c(-c5cccc(C)c5)cccc4c3CCN2C(=O)[C@H]1[C@H](C)O ?
HGIII-sPLA2 inh: -10

Results for CC(CCC(=O)O)C1CCC2C3CCC4C[C@H](O)CCC4(C)C3CC(=O)C12C (stereo partly specified) ?
Calb FLC: -17; ARFGAP1 inhibitor: 0; ASAP1 inh: -8; SKKanGAS inh: 8; HGIII-sPLA2 inh: -8

Results for COC(=O)c1cccc(Nc2nc(-c3cccnc3)nc3ccccc23)c1 ?
Calb FLC: 16; ARFGAP1 inhibitor: 43*; ASAP1 inh: 18; SKKanGAS inh: 3; HGIII-sPLA2 inh: -8; ARFGAP1 confirm: 53*

What do the screens show for `Cn1c(-c2ccc3c(c2)OCO3)cc(=O)c2ccccc21`?
Calb FLC: 11; ARFGAP1 inhibitor: 5; ASAP1 inh: -7; SKKanGAS inh: -3; HGIII-sPLA2 inh: 1

What do the screens show for `CCc1ccc2c(c1)NC(=O)C2(C)Cc1ccc(F)cc1` (stereo unspecified)?
ARFGAP1 inhibitor: 0; ASAP1 inh: 7; HGIII-sPLA2 inh: -8

How did O=C(Nc1ccc(-c2nc3ccccc3[nH]2)cc1)c1ccc2c(c1)OCO2 do in these assays?
Calb FLC: 6; ARFGAP1 inhibitor: 26*; ASAP1 inh: 21; SKKanGAS inh: 21; HGIII-sPLA2 inh: -22; ARFGAP1 confirm: 32*

Results for Oc1nc(Nc2cccc(Cl)c2)sc1/C=C1\C=Nc2ccccc21 ?
Calb FLC: -1; ARFGAP1 inhibitor: 25*; ASAP1 inh: 19; SKKanGAS inh: 113*; HGIII-sPLA2 inh: -28; ARFGAP1 confirm: 21

What do the screens show for `CN1CCCCC(NC(=O)c2ccc3ccccc3c2)C1=O` (stereo unspecified)?
ARFGAP1 inhibitor: 1; ASAP1 inh: -3; HGIII-sPLA2 inh: 2

How did O=C(CSc1nnc(Nc2ccccc2)s1)NC1CCCC1 do in these assays?
ARFGAP1 inhibitor: 26*; ASAP1 inh: 16; HGIII-sPLA2 inh: 11; ARFGAP1 confirm: -4

What do the screens show for `O=C(COC(=O)CNC(=O)c1ccc(Cl)cc1Cl)NC1CCCCC1`?
Calb FLC: -4; ARFGAP1 inhibitor: 27*; ASAP1 inh: 0; SKKanGAS inh: -1; HGIII-sPLA2 inh: 2; ARFGAP1 confirm: 1

How did O=C(Nc1ccccc1)c1cccc(C(=O)Nc2ccccc2)n1 do in these assays?
Calb FLC: -1; ARFGAP1 inhibitor: -9; ASAP1 inh: 1; SKKanGAS inh: -3; HGIII-sPLA2 inh: 6

How did COC(=O)[C@H]1[C@H]2C[C@@H]3c4[nH]c5cc(OC)ccc5c4CCN3C[C@H]2C[C@@H](OC(=O)c2cc(OC)c(OC)c(OC)c2)[C@@H]1OC do in these assays?
ARFGAP1 inhibitor: 28*; ASAP1 inh: 6; HGIII-sPLA2 inh: -35; ARFGAP1 confirm: 3

Results for CCOc1ccc(/C=N/Nc2cc(C)nc(N3CCOCC3)n2)cc1 ?
Calb FLC: 26; ARFGAP1 inhibitor: 16; ASAP1 inh: -8; SKKanGAS inh: -7; HGIII-sPLA2 inh: 3

Results for Cc1cccc(OCC(=O)OC2CCN(C)CC2)c1 ?
Calb FLC: -5; ARFGAP1 inhibitor: 26*; ASAP1 inh: -4; SKKanGAS inh: -16; HGIII-sPLA2 inh: -1; ARFGAP1 confirm: 0

How did O=C(Nc1ccc(CN2CCOCC2)cc1)c1ccc(-c2cccc(Cl)c2)o1 do in these assays?
Calb FLC: -3; ARFGAP1 inhibitor: 32*; ASAP1 inh: 14; SKKanGAS inh: 1; HGIII-sPLA2 inh: -31; ARFGAP1 confirm: 27*

What do the screens show for `O=C(NC(=S)Nc1cccc(O)c1)c1cncc(Br)c1`?
Calb FLC: 13; ARFGAP1 inhibitor: -11; ASAP1 inh: -4; SKKanGAS inh: -3; HGIII-sPLA2 inh: 13

What do the screens show for `C#CCN1C[C@@]2(O)CC[C@@H](O)[C@@H](OC)[C@@H]2[C@@]1(C)[C@H](O)CC=C(C)C`?
ARFGAP1 inhibitor: 6; ASAP1 inh: -4; HGIII-sPLA2 inh: -4

How did COc1ccccc1Cc1c(-c2ccc(F)cc2)nc2ccc(Cl)cn12 do in these assays?
ARFGAP1 inhibitor: 4; ASAP1 inh: 12; HGIII-sPLA2 inh: -6

Results for CCCN(CCC)CCNC(=O)c1cc2c(-c3ccc(Cl)cc3)nn(C)c2s1 ?
Calb FLC: -3; ARFGAP1 inhibitor: 28*; ASAP1 inh: 7; SKKanGAS inh: 0; HGIII-sPLA2 inh: -5; ARFGAP1 confirm: 6

What do the screens show for `CCN(C(=O)c1ccco1)c1nc(-c2ccc(OC)cc2)cs1`?
Calb FLC: -1; ARFGAP1 inhibitor: 0; ASAP1 inh: -7; SKKanGAS inh: 22; HGIII-sPLA2 inh: 7

Results for O=C(Nc1nnc(-c2cccs2)o1)C1CC1 ?
Calb FLC: -1; ARFGAP1 inhibitor: 11; ASAP1 inh: -6; SKKanGAS inh: 3; HGIII-sPLA2 inh: 7

How did C=CCN=C1NC(c2cccc(F)c2)C(C(=O)OC)=C(C)N1Cc1ccccc1C(F)(F)F (stereo unspecified) do in these assays?
ARFGAP1 inhibitor: 6; ASAP1 inh: -8; HGIII-sPLA2 inh: -4

How did CC(C)C(=O)N1N=C(c2ccc(NS(C)(=O)=O)cc2)CC1c1cccs1 (stereo unspecified) do in these assays?
Calb FLC: -1; ARFGAP1 inhibitor: 3; ASAP1 inh: -2; SKKanGAS inh: -4; HGIII-sPLA2 inh: -5

How did O=C(Nc1ccc2nn(-c3ccccc3)nc2c1)c1ccc2c(c1)OCO2 do in these assays?
Calb FLC: -4; ARFGAP1 inhibitor: 26*; ASAP1 inh: 17; SKKanGAS inh: 11; HGIII-sPLA2 inh: 2; ARFGAP1 confirm: 28*

What do the screens show for `O=C(N/N=C/c1cccc([N+](=O)[O-])c1)c1ccc(COc2ccccc2-c2ccccc2)cc1`?
Calb FLC: -20; ARFGAP1 inhibitor: 35*; ASAP1 inh: 8; SKKanGAS inh: 9; HGIII-sPLA2 inh: 4; ARFGAP1 confirm: 2

How did Cc1c(O)ccc2c(O)c(NC(=O)c3ccc4c(c3)CCC(C)(C)O4)c(=O)oc12 do in these assays?
Calb FLC: 6; ARFGAP1 inhibitor: 40*; ASAP1 inh: 2; SKKanGAS inh: 11; HGIII-sPLA2 inh: -1; ARFGAP1 confirm: 1
